Assay [1] has as its target Serine/threonine-protein kinase Nek6 (Homo sapiens) (UniProt Q9HC98). Description: Inhibition of human recombinant NEK6 at 40 nM in presence of ATP by radiometric assay relative to control.
Assay [2] concerns the target Mitogen-activated protein kinase 1 (Homo sapiens) (UniProt P28482). Description: Inhibition of human recombinant Erk2 at 40 nM related to control ULK1.
For assay [3], the species on record is Homo sapiens. Put plainly: Inhibition of human recombinant CK1d at 40 nM related to control ULK1.
The target in assay [4] is Tyrosine-protein kinase Fyn (Homo sapiens) (UniProt P06241). Put plainly: Inhibition of human recombinant FYN at 500 nM related to control ULK1.
For assay [5], the target named is Insulin receptor (Homo sapiens) (UniProt P06213). Description: Inhibition of human recombinant INSR at 500 nM in presence of ATP by radiometric assay relative to control.
The target in assay [6] is Serine/threonine-protein kinase mTOR (Homo sapiens) (UniProt P42345). Put plainly: Inhibition of human recombinant FRAP at 500 nM related to control ULK1.
The target of assay [7] is T1, Activin receptor type-1 (Homo sapiens) (UniProt Q04771).
T1 sequence (whole entry): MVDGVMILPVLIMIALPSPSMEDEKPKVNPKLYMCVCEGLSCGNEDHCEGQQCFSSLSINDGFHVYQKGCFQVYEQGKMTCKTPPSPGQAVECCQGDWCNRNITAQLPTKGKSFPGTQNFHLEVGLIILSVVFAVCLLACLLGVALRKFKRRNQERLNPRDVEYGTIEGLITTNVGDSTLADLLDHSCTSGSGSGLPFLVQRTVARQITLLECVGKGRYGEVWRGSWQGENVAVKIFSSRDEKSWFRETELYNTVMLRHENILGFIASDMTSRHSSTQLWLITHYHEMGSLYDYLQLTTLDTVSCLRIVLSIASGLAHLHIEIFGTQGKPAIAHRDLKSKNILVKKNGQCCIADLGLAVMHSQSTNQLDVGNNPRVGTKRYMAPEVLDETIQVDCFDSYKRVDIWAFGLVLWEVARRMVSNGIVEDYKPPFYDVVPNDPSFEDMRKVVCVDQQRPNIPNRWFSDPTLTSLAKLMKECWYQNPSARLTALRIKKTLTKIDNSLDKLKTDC
Description: Inhibition of human recombinant ALK2 at 500 nM related to control ULK1. In a few lines:
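Panel of 327 recombinant human kinases, each assayed in vitro by radiometric activity assay in duplicate at a single inhibitor concentration per compound, chosen with reference to its ULK1 inhibition. Activity remaining was expressed as percent of vehicle control, and percent inhibition was calculated as 100 minus percent activity remaining.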

The target in assay [8] is cAMP-dependent protein kinase catalytic subunit beta (Homo sapiens) (UniProt P22694). Description: Inhibition of human recombinant PKACbeta at 15 nM related to control ULK1.
Assay [9] has as its target Serine/threonine-protein kinase MRCK beta (Homo sapiens) (UniProt Q9Y5S2). Description: Inhibition of human recombinant MRCKb at 15 nM related to control ULK1.
Assay [10] addresses Serine/threonine-protein kinase mTOR (Homo sapiens) (UniProt P42345). Description: Inhibition of human recombinant FRAP at 15 nM related to control ULK1.
The target in assay [11] is T2, Serine/threonine-protein kinase Nek3 (Homo sapiens) (UniProt P51956).
T2 sequence (whole entry): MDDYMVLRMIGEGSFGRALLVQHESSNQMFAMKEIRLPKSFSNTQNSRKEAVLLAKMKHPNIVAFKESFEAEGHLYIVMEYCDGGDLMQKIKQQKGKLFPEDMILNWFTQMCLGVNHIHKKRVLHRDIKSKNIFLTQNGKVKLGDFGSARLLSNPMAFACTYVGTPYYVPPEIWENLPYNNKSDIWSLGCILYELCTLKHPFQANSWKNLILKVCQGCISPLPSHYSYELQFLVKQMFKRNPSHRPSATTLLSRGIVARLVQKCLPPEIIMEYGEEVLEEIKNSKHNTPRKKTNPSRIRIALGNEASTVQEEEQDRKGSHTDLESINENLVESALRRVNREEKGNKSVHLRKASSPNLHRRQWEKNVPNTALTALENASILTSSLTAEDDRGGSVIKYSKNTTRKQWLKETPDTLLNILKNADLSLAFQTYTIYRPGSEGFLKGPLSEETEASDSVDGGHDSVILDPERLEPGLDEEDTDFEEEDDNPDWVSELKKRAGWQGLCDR
Put plainly: Inhibition of human recombinant NEK3 at 15 nM related to control ULK1.

Assay [12] deals with T3, Serine/threonine-protein kinase DCLK2 (Homo sapiens) (UniProt Q8N568).
T3 sequence (whole entry): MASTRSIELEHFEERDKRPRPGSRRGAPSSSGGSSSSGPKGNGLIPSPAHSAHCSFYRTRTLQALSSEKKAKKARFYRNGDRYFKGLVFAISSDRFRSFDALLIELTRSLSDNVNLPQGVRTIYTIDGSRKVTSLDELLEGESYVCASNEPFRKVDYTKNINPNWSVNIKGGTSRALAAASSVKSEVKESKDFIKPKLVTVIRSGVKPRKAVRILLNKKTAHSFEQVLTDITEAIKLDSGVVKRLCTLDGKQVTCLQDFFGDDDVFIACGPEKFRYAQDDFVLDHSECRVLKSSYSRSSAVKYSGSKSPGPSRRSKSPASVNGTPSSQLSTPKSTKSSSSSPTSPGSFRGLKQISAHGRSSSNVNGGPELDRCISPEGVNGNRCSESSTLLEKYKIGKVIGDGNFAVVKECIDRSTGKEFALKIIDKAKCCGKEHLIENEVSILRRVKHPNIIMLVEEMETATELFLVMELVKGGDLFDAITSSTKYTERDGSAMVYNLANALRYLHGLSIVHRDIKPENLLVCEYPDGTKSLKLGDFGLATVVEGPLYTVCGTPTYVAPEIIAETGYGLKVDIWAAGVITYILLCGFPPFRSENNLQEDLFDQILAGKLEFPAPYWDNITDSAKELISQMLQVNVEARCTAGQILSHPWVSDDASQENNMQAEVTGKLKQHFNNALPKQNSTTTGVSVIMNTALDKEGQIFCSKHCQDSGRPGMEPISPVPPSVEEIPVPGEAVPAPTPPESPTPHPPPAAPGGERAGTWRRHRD
Description: Inhibition of human recombinant DCAMKL2 at 15 nM in presence of ATP by radiometric assay relative to control.

Assay [13] addresses Protein-tyrosine kinase 2-beta (Homo sapiens) (UniProt Q14289). Description: Inhibition of human recombinant PYK2 at 15 nM in presence of ATP by radiometric assay relative to control.

Chain of Protein-tyrosine kinase 2-beta (Homo sapiens) (Q14289 whole entry, looked up): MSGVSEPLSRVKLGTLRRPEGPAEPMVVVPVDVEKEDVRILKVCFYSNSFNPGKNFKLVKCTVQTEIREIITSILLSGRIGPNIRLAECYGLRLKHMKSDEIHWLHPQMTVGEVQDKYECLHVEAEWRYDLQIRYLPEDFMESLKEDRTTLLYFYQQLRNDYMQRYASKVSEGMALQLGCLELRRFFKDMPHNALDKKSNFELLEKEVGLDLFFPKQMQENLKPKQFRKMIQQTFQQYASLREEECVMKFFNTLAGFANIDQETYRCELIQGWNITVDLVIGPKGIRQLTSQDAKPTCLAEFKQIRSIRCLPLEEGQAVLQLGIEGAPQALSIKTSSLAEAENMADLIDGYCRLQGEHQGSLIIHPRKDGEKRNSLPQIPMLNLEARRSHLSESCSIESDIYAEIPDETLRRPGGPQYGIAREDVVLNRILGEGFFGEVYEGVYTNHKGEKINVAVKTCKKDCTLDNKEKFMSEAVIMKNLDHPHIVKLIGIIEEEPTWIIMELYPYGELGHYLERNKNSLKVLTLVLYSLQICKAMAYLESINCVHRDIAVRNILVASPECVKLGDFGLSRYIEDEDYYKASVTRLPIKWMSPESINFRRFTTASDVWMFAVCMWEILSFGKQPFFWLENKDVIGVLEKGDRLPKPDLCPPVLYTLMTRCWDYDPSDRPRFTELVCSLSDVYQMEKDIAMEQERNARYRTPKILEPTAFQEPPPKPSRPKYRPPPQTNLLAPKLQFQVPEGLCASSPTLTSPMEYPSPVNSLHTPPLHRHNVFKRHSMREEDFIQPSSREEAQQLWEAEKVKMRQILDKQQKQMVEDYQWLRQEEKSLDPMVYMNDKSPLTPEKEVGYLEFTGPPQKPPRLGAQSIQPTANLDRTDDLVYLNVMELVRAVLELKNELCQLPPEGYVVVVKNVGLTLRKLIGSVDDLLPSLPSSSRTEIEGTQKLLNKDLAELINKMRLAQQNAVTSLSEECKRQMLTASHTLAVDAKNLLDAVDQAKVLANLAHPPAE
Chain of Serine/threonine-protein kinase Nek6 (Homo sapiens) (Q9HC98 whole entry): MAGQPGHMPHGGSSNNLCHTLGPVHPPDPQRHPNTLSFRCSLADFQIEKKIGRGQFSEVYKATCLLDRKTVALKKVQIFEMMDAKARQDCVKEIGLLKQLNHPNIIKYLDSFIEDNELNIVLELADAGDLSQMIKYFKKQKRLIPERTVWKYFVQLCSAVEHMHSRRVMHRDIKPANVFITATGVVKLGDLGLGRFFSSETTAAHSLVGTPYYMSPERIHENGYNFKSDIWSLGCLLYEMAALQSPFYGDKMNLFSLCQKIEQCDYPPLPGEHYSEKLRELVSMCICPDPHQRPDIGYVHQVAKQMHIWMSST
Chain of Serine/threonine-protein kinase MRCK beta (Homo sapiens) (Q9Y5S2 whole entry): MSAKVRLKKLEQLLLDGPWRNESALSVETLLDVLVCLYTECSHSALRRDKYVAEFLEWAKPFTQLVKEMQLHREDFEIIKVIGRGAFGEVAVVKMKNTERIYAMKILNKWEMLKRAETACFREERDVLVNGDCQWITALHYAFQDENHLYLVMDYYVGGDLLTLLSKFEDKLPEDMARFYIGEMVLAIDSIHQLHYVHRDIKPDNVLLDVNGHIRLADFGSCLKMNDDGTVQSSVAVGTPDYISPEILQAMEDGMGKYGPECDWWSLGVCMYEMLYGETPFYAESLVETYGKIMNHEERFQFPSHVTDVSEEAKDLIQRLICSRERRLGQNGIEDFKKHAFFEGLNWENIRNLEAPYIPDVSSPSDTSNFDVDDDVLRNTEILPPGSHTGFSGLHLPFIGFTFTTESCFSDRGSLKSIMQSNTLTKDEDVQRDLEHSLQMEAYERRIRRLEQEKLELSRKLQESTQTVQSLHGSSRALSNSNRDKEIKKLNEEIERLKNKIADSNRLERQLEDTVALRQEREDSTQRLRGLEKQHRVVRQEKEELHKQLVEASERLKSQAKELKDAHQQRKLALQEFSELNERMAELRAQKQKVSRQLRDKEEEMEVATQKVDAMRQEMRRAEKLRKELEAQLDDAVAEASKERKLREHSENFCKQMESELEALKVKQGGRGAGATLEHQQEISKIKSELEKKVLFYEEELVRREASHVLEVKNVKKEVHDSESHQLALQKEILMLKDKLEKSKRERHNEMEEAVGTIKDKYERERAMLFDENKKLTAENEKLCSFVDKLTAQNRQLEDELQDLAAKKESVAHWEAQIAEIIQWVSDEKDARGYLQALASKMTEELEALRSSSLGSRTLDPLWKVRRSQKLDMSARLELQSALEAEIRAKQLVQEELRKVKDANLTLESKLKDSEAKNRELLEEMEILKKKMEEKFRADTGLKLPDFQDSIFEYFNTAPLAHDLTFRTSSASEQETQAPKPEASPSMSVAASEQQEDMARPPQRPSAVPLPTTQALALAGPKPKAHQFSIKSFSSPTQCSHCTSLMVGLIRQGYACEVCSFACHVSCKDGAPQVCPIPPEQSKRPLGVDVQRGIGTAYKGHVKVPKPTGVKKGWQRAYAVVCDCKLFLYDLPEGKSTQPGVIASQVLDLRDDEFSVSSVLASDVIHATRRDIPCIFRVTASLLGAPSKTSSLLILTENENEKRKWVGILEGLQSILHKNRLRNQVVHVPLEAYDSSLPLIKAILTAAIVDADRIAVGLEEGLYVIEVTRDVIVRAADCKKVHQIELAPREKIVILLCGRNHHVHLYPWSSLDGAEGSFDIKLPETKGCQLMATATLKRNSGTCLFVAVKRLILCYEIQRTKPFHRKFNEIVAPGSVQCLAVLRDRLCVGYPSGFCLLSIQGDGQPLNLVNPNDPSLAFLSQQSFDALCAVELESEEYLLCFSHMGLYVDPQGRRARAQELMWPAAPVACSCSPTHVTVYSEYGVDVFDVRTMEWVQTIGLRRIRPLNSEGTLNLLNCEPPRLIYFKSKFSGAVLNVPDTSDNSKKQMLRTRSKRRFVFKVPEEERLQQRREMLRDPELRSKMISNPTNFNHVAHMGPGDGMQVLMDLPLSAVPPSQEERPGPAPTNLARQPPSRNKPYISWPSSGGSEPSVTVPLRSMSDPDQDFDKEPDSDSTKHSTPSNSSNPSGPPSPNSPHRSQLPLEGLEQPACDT
Chain of Insulin receptor (Homo sapiens) (P06213 28-758 limits assumed): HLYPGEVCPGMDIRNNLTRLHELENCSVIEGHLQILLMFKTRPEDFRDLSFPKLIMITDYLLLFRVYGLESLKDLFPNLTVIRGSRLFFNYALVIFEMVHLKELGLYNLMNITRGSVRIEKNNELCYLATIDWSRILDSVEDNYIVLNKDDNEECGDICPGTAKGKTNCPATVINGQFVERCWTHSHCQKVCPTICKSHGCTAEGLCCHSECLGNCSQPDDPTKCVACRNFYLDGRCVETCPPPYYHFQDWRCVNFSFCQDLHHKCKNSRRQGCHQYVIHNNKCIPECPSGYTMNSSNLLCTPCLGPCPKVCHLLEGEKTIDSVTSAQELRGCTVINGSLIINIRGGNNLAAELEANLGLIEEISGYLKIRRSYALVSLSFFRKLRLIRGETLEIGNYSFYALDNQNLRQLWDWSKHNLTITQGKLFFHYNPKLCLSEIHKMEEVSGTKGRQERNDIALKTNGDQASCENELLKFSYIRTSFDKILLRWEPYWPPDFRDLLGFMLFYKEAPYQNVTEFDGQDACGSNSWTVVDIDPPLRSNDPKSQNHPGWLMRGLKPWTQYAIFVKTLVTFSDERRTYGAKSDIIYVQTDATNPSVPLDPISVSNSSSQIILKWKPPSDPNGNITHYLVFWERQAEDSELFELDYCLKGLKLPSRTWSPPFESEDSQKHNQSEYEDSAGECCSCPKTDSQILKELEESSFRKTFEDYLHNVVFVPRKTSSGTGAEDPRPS
Chain of Insulin receptor (Homo sapiens) (P06213 763-1382 limits assumed): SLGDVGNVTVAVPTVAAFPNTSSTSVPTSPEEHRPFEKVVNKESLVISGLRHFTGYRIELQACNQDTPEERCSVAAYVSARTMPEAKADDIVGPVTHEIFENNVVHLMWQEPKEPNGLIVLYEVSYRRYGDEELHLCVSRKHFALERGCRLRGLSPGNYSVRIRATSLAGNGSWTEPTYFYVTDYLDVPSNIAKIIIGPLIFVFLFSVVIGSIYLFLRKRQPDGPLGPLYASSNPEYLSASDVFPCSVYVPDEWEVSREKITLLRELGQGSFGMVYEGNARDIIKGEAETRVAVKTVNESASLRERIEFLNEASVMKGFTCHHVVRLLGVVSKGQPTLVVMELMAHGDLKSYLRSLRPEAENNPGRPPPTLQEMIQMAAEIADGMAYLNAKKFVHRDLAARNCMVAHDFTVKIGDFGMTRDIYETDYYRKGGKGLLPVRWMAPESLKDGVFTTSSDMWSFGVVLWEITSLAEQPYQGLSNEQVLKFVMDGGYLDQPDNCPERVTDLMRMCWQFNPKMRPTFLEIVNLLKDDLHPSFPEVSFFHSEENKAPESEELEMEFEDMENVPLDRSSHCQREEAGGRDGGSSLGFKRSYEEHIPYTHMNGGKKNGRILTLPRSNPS
Chain of Tyrosine-protein kinase Fyn (Homo sapiens) (P06241 2-537 limits assumed): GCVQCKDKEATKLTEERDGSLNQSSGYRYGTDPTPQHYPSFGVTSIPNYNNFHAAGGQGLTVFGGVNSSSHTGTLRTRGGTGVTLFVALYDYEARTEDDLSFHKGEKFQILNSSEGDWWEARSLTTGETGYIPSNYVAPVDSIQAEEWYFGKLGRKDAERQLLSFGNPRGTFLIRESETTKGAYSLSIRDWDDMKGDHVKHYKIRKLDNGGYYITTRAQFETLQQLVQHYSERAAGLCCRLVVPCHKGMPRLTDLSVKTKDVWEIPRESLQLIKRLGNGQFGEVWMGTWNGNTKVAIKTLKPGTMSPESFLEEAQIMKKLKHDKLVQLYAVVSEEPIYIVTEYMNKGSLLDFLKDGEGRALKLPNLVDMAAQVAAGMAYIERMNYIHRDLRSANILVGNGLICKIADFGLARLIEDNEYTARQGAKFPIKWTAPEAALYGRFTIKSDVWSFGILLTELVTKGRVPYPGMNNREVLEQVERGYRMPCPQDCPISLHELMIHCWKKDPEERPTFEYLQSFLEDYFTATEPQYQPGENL

As a reminder, the inhibition is the share of the control response that was lost under treatment. In the case of `O=C(N[C@@H](C1CC1)C(F)(F)F)c1cc(-c2cnn3cc(-c4ccc(F)cc4)cnc23)cs1`, the inhibition in assay [1] is 0%. Further, the results for the fold change (FC) in [2] and in [3] were 0 and 0.04, respectively.

In the case of `CNC(=O)c1ccccc1Oc1nc(Nc2cc(OC)c(OC)c(OC)c2)ncc1Br`, the results for the fold change (FC) in [4], in assay [6] and in [7] were 0.26, 0 and 0.62, respectively. Also, the inhibition in assay [5] was 0%.

On to `CC(C)[C@H](NC(=O)c1cc(-c2cnn3cc(-c4ccc(OCCN5CCCCC5)cc4)cnc23)cs1)C(F)(F)F`, for which the fold change (FC) in assay [8] is 0; in assay [9], 0.07; in assay [10], 0; in [11] it was 0.01. The inhibition in assay [12] turned out to be 12%; in assay [13], 0%.
